Many of the other results were omitted from the sample, so hits are more common in it than they were.
GASC1 inh – inhibitors of GASC-1 (KDM4C) histone demethylase, primary screen, biochemical, single concentration HTS; Lysine-specific demethylase 4C (Homo sapiens), Q9H3R0; GST-KDM4C 2-372, H3K9me3 peptide, LANCE TR-FRET; inhibition, % at 12.5 µM; 0.15% of 96,000 active;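 active = mean replicate inhibition above about 25%, with at least 55% of replicates also reaching it, limit read from the data, passing the limit was not always enough; inconclusive = only one of those two conditions met; inactive = neither condition met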
Target sequence (Q9H3R0 2-372 limits assumed): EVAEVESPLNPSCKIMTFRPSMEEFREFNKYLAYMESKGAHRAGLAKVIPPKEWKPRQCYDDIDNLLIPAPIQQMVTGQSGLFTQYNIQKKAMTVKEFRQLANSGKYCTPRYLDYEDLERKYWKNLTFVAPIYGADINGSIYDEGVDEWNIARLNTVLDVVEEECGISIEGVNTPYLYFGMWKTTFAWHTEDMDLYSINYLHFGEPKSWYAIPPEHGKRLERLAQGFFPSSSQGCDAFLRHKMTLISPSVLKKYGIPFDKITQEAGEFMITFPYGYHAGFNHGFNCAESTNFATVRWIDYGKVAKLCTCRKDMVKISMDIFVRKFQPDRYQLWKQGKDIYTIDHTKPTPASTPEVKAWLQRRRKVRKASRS
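Material: N-terminal GST-fused human GASC-1 (KDM4C) fragment, residues 2-372. Input: 10 nM enzyme. Incubation: enzyme reaction 30 min, then detection 60 min, both room temperature. Doses: one test concentration per compound. Read-out basis: inhibition from TR-FRET ratio decrease. Detection: LANCE TR-FRET, excitation 340 nm, emissions 618 and 671 nm.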
IDH1 R132H inh – inhibitors of IDH1 R132H reductase, primary screen, biochemical, plate reader, single point; Isocitrate dehydrogenase [NADP] cytoplasmic (Homo sapiens), O75874; diaphorase/resazurin fluorescence, 60 min; inhibition, % at 10 µM; 0.18% of 70,000 active; AID 624101, 2012; in the data active = inhibition above about 34%; inconclusive = no clear call, values can overlap the other calls; inactive = below about 11%
Target sequence (O75874 whole entry R132H): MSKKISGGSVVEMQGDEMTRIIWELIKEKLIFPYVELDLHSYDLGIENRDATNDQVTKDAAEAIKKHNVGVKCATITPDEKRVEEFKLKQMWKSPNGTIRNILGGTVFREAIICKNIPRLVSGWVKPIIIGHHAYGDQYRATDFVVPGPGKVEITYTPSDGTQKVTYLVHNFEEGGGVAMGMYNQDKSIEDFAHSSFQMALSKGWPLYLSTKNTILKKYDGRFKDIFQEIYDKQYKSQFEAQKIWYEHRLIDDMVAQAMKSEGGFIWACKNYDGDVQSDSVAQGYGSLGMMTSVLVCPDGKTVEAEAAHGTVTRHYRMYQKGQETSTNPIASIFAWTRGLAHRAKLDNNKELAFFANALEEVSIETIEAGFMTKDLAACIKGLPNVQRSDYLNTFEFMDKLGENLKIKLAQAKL
T cruzi growth-1 – T. cruzi intracellular proliferation inhibitors, primary screen, cell-based, beta-gal Tulahuen parasites, NIH3T3 host, luminescence; inhibition, % at 8.34 µM; 5.9% of 77,000 active; AID 624255, 2012; T. cruzi beta-gal in NIH3T3, GalScreen luminescence, 90 h;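 active = mean inhibition above about 93%, with at least 55% of replicates each passing it, limit read from the data, passing the limit was not always enough; inconclusive = only one of those two conditions holds; inactive = neither condition holds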
T cruzi growth-2 – T. cruzi intracellular proliferation inhibitors, confirmation, cell-based, NIH3T3 host, beta-gal parasite, luminescence, cherry-pick | shares compounds with T cruzi growth-1 | T. cruzi beta-gal in NIH3T3, GalScreen luminescence, 90 h | inhibition, % at 8.35 µM | 72% of 5,600 active | AID 651739, 2012;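 active = mean replicate inhibition above about 95% and at least 55% of replicates individually reaching it, limit read from the data; inconclusive = only one of the two criteria is met; inactive = neither criterion is met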
T cruzi growth-3 – inhibitors of intracellular T. cruzi replication, confirmation, NIH3T3 host cells, beta-gal parasites, cherry-pick, set 2. shares compounds with T cruzi growth-1. 21% of 5,600 active. inhibition, % at 2.09 µM. T. cruzi beta-gal in NIH3T3, GalScreen luminescence, 90 h;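 active = mean inhibition above about 95%, with at least 55% of replicates also reaching it, limit read from the data; inconclusive = meets just one of the two conditions; inactive = meets neither condition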
3T3 cytotox – cytotoxicity in mouse NIH/3T3 fibroblasts, confirmation, cytotoxicity control for T. cruzi proliferation inhibitor project, cell-based, cherry-pick, single point | shares compounds with T cruzi growth-1 | NIH/3T3 viability, CellTiter-Glo ATP luminescence, 90 h | cytotoxicity (signal decrease), % at 8.35 µM | 14% of 5,600 active | AID 651742, 2012;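 active = mean signal decrease across replicates above about 35% based on untreated-well scatter, with enough replicates individually passing, limit read from the data; inconclusive = no rule stated though some were filed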
NIH3T3 tox 2 – NIH/3T3 fibroblast cytotoxicity, confirmation, cytotoxicity control, cell-based, cherry-pick, single point, set 2. shares compounds with T cruzi growth-1. NIH/3T3 viability, CellTiter-Glo ATP luminescence, 90 h. inhibition, % at 24.9 µM. 56% of 5,600 active. AID 651744, 2012;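 active = mean loss of cell viability signal at or above a set limit, and enough replicates individually reaching it; inconclusive = meets only the mean limit or only the replicate share; inactive = meets neither condition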
Of the large screens only hits and unclear results are named; the others gave an inactive call (follow-up assays come after a bar, where shown); ! = not confirmed by another sample.

O=C(Cc1ccccn1)NCC[C@H]1CC[C@@H](NC(=O)Nc2ccc(Cl)cc2)[C@@H](CO)O1	none
Cc1ccc(S(=O)(=O)Nc2ccc3c(c2)C(=O)N([C@@H](C)CO)C[C@@H](C)[C@@H](CN(C)Cc2ccc4c(c2)OCO4)OCCCC[C@@H](C)O3)cc1	none
COCC(=O)N(C)C[C@@H]1Oc2cc(C#Cc3ccccc3)ccc2S(=O)(=O)N([C@H](C)CO)C[C@H]1C	none
Cc1ccccc1S(=O)(=O)N1CC[C@@H]2[C@@H](CO)Nc3ccc(-c4ccccc4)cc3[C@@H]21	none (no result: IDH1 R132H inh)
C[C@H](CO)N1C[C@H](C)[C@@H](CN(C)C(=O)Cc2ccccc2)OCCCC[C@H](C)Oc2ccc(N(C)C)cc2C1=O	none
Cc1cccc(-c2ccc([C@@H]3[C@H](CO)N4CCCCN(C(=O)NC(C)C)C[C@@H]34)cc2)c1	T cruzi growth-1 104 (no result: IDH1 R132H inh) | T cruzi growth-2 110 | T cruzi growth-3 inactive | 3T3 cytotox inactive | NIH3T3 tox 2 105
N#Cc1ccc(-c2ccc3c(c2)[C@@H]2[C@@H](CCN2C(=O)C2CC2)[C@H](CO)N3)cc1	T cruzi growth-1 97 (no result: IDH1 R132H inh) | T cruzi growth-2 106 | T cruzi growth-3 inactive | 3T3 cytotox inactive | NIH3T3 tox 2 inactive
Cc1ccc(S(=O)(=O)Nc2ccc3c(c2)C(=O)N([C@H](C)CO)C[C@H](C)[C@@H](CN(C)Cc2ccc4c(c2)OCO4)OCCCC[C@H](C)O3)cc1	T cruzi growth-1 102 (no result: IDH1 R132H inh) | T cruzi growth-2 108 | T cruzi growth-3 inactive | 3T3 cytotox inactive | NIH3T3 tox 2 84
C[C@@H]1CN([C@@H](C)CO)C(=O)c2cc(NC(=O)C3CCCCC3)ccc2O[C@@H](C)CCCCO[C@@H]1CN(C)C(=O)Nc1ccc(C(F)(F)F)cc1	none
C[C@@H]1CCCCO[C@@H](CN(C)C(=O)c2ccccc2)[C@H](C)CN([C@H](C)CO)C(=O)c2cc(NC(=O)Nc3ccc(C(F)(F)F)cc3)ccc2O1	T cruzi growth-1 inconclusive (no result: IDH1 R132H inh) | T cruzi growth-2 102.6 | T cruzi growth-3 117.5 | 3T3 cytotox inactive | NIH3T3 tox 2 inactive
C[C@@H]1CN([C@H](C)CO)S(=O)(=O)c2ccc(-c3ccccc3)cc2O[C@H]1CN(C)S(=O)(=O)c1ccccc1F	T cruzi growth-1 112 | T cruzi growth-2 inconclusive | T cruzi growth-3 inactive | 3T3 cytotox 64 | NIH3T3 tox 2 37
C[C@H](CO)N1C[C@H](C)[C@H](CN(C)C(=O)Nc2ccc3c(c2)OCO3)OCCCC[C@H](C)Oc2ccc(NC(=O)Nc3ccc(C(F)(F)F)cc3)cc2C1=O	T cruzi growth-1 98.5 | T cruzi growth-2 101.4 | T cruzi growth-3 110.0 | 3T3 cytotox inactive | NIH3T3 tox 2 inactive
Cc1ccccc1S(=O)(=O)N1CC[C@H]2[C@H](CO)Nc3ccc(-c4ccccc4)cc3[C@H]21	none (no result: IDH1 R132H inh)
NS(=O)(=O)c1ccc(NC(=O)CSc2nnc(-c3ccccc3Cl)n2-c2ccccc2)cc1	none (no result: GASC1 inh, T cruzi growth-1)
O=[N+]([O-])c1cc(C(F)(F)F)ccc1NCCNS(=O)(=O)c1ccc(Br)cc1	none (no result: GASC1 inh, T cruzi growth-1)
C[C@@H]1CN([C@H](C)CO)C(=O)Cc2cc(NC(=O)C3CC3)ccc2O[C@@H]1CN(C)S(=O)(=O)c1ccccc1	none (no result: IDH1 R132H inh)
C[C@@H]1CN([C@@H](C)CO)C(=O)c2cc(NC(=O)Nc3ccccc3)ccc2O[C@@H](C)CCCCO[C@@H]1CN(C)C(=O)C1CCCCC1	none
C[C@H](CO)N1C[C@H](C)[C@@H](CN(C)Cc2ccc(C(F)(F)F)cc2)Oc2ccc(N(C)C)cc2CC1=O	T cruzi growth-1 132.7 | T cruzi growth-2 107.7 | T cruzi growth-3 96.9 | 3T3 cytotox inactive | NIH3T3 tox 2 71.9
CN(C)C(=O)c1cccc(-c2ccccc2[C@@H]2[C@@H](C#N)N(C(=O)C3CCCC3)[C@@H]2CO)c1	none (no result: IDH1 R132H inh, T cruzi growth-1)
C[C@@H]1CN([C@@H](C)CO)C(=O)c2cc(NC(=O)Nc3ccc(C(F)(F)F)cc3)ccc2O[C@@H](C)CCCCO[C@H]1CN(C)Cc1ccc(C(F)(F)F)cc1	T cruzi growth-1 inconclusive | T cruzi growth-2 inactive | T cruzi growth-3 inactive | 3T3 cytotox inactive | NIH3T3 tox 2 inactive
CCc1cnc(N2[C@H](C#N)[C@H](c3ccc(-c4cccc(F)c4)cc3)[C@@H]2CO)s1	T cruzi growth-1 102 (no result: IDH1 R132H inh) | T cruzi growth-2 98 | T cruzi growth-3 108 | 3T3 cytotox inactive | NIH3T3 tox 2 inactive
O=C(C[C@H]1C=C[C@H](NC(=O)CN2CCOCC2)[C@H](CO)O1)NCc1cccc(F)c1	none
COc1cccc(-c2ccc([C@H]3[C@@H](CO)N4CCCCN(C(=O)NC(C)C)C[C@@H]34)cc2)c1	T cruzi growth-1 105 (no result: IDH1 R132H inh) | T cruzi growth-2 101 | T cruzi growth-3 inactive | 3T3 cytotox inactive | NIH3T3 tox 2 inactive
CN1C(=O)c2cc(NS(C)(=O)=O)ccc2OC[C@@H]2O[C@@H](CC(=O)O)CC[C@@H]21	none (no result: IDH1 R132H inh)
O=S(=O)(Nc1ncccn1)c1ccc(NC(=S)Nc2ccc(F)c(Cl)c2)cc1	none (no result: GASC1 inh, T cruzi growth-1)
O=C(C[C@H]1CC[C@@H]2[C@H](COC[C@@H](O)CN2Cc2nccs2)O1)NCc1ccccc1	none (no result: IDH1 R132H inh)
C[C@H](CO)N1C[C@H](C)[C@H](CN(C)S(C)(=O)=O)Oc2cc(-c3ccccc3)ccc2S1(=O)=O	none
Cc1ccc(S(=O)(=O)Nc2ccc3c(c2)C(=O)N([C@@H](C)CO)C[C@@H](C)[C@@H](CN(C)C(=O)Nc2ccc(F)cc2)OCCCC[C@@H](C)O3)cc1	T cruzi growth-1 105 | T cruzi growth-2 104 | T cruzi growth-3 inactive | 3T3 cytotox inactive | NIH3T3 tox 2 inactive
CC(=O)N1[C@@H]2c3ccc(C4=CCCC4)c(=O)n3C[C@H]1[C@H](CO)[C@H]2C(=O)N[C@H](C)c1ccccc1	T cruzi growth-1 101 (no result: IDH1 R132H inh) | T cruzi growth-2 inactive | T cruzi growth-3 inactive | 3T3 cytotox inactive | NIH3T3 tox 2 inactive
CNC[C@@H]1OCCCC[C@H](C)Oc2ccc(NC(=O)Nc3ccc(F)cc3)cc2C(=O)N([C@H](C)CO)C[C@H]1C	none
C[C@H]1CCCCO[C@H](CN(C)C(=O)C2CCCCC2)[C@@H](C)CN([C@@H](C)CO)C(=O)c2cc(NC(=O)CCCN(C)C)ccc2O1	none (no result: IDH1 R132H inh)
O=C(CSC1CC(=O)N(c2cccc(Cl)c2)C1=O)Nc1ccc(Br)cc1 (stereo not given)	none (no result: GASC1 inh, T cruzi growth-1)
COc1ccc(S(=O)(=O)N(C)C[C@H]2Oc3cc(C#CC4CCCC4)ccc3S(=O)(=O)N([C@H](C)CO)C[C@H]2C)cc1	none (no result: IDH1 R132H inh)
COc1ccc(S(=O)(=O)Nc2cccc3c2O[C@H](CN(C)C(=O)NC2CCCCC2)[C@H](C)CN([C@@H](C)CO)C3=O)cc1	none
C[C@H]1CN([C@@H](C)CO)C(=O)Cc2cc(NS(=O)(=O)c3ccc(F)cc3)ccc2O[C@H]1CN(C)Cc1ccccc1	T cruzi growth-1 100 | T cruzi growth-2 99 | T cruzi growth-3 inactive | 3T3 cytotox inactive | NIH3T3 tox 2 inactive

Assay outcomes as filed in PubChem.
